Assay results: ChEMBL document CHEMBL4406918, “Inhibitory Effects of Multivalent Polypeptides on the Proliferation and Metastasis of Breast Cancer Cells” (ACS Med Chem Lett, 2019)
Active and inactive are the calls of the source. The calls are words filed in the database; no cut-off is given here. Where a SMILES comes first, the peptide text is derived from it.

Columns and labels:
4T1 [1] = assay: Inhibition of cell migration in mouse 4T1 cells assessed as migration frequency at 0.2 mM incubated for 24 hrs by crystal violet staining based transwell assay relative to control; type: functional; set-up: scale not given: the % may be the effect or the level left
Method in brief: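 4T1 cells, Transwell migration with 24 h exposure to 0.2 mM. Migration rate comes from counting cells on the bottom of the porous membrane. Mean ± SD, n = 3.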

4T1 [2] = assay: Antitumour activity against mouse 4T1 cells xenografted in BALB/c mouse assessed as reduction in number of lung tumor metastatic nodules at 10 mg/kg administered intratumorally and measured after 24 days by H and E staining based inverted optical microscopic method; type: functional, organism-based
Method in brief: (§1)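 After 6 doses of 10 mg/kg to 4T1 tumour-bearing BALB/c mice (saline control), lungs were photographed whole and examined histopathologically for the number and size of metastatic nodules.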

4T1 [3] = assay: Inhibition of cell migration in mouse 4T1 cells assessed as wound closure rate at 0.2 mM measured up to 36 hrs by inverted optical microscopic method based wound healing assay (reference value: 82%); type: functional; set-up: scale not given: the % may be the effect or the level left
4T1 [4] = assay: Induction of apoptosis in mouse 4T1 cells assessed as necrotic cells at 0.4 mM incubated for 24 hrs by Annexin V-FITC/PI based FACS analysis (reference value: 0.47%); type: functional
[5] = Toxicity in BALB/c mouse xenografted with mouse 4T1 cells assessed as change in body weight at 10 mg/kg administered intratumorally and measured after 24 days; type: organism-based; settings: in vivo, other, 576 h
Method in brief: (§2)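 BALB/c mice bearing subcutaneous 4T1 tumours received 6 doses of 10 mg/kg, with equal YSL-monomer molar amounts across compounds and saline as control. Tumour volume growth curves and body weights were tracked. Mean ± SD, n = 5.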

4T1 [6] = assay: Inhibition of metastasis in mouse 4T1 cells assessed as disruption in F-actin arrangement at 0.2 mM incubated for 24 hrs by Hoechst 33342 staining based confocal laser scanning microscopic method; type: functional, cell-based
Method in brief: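 After 24 h at 0.2 mM, 4T1 cells were stained for F-actin with Alexa Fluor 488 phalloidin and for nuclei with Hoechst 33342, then imaged by fluorescence for cytoskeletal arrangement and cell morphology.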

4T1 [7] = assay: Induction of apoptosis in mouse 4T1 cells assessed as viable cells at 0.4 mM incubated for 24 hrs by Annexin V-FITC/PI based FACS analysis (reference value: 92.2%); type: functional; settings: 4T1, 24 h, read-out: Activity
4T1 [8] = assay: Antiinvasive activity in mouse 4T1 cells assessed as inhibition of cell invasion at 0.2 mM incubated for 24 hrs by crystal violet staining based matrigel invasion assay relative to control; type: functional; settings: 4T1, 24 h
Method in brief: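 4T1 cells, Matrigel-coated Transwell invasion with 0.2 mM compound. Invasion rate comes from counting cells on the underside of the Matrigel-coated porous membrane, relative to untreated control. Mean ± SD, n = 3.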

Erythrocyte = assay: Hemolytic activity in BALB/c mouse RBC at 3.2 mM incubated for 2 hrs by UV-Vis spectrophotometric analysis; type: ADME, cell-based; settings: 3200 µM
Method in brief: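 Hemolysis assay on red blood cells with dendrimers up to 3.2 mM. Result is expressed as hemolysis rate, with under 5% taken as acceptable.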

[9] = Stability in fetal bovine serum assessed as drug degradation measured for 12 hrs by RP-HPLC analysis; type: ADME, cell-free, Bos taurus; settings: cattle, read-out: Drug degradation
Method in brief: (§3)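 Peptides incubated in serum for up to 12 h. Degradation is followed as the percentage of intact YSL remaining at time points including 4 and 12 h.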

4T1 [10] = assay: Antitumour activity against mouse 4T1 cells xenografted in BALB/c mouse assessed as increase in damage of tumor tissue at 10 mg/kg administered intratumorally and measured after 24 days by H and E staining based inverted optical microscopic method; type: functional, organism-based
Method in brief: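 Tumours from 4T1-bearing BALB/c mice given 6 doses of 10 mg/kg (saline control) were sectioned and stained with H&E, plus CD31, Ki-67 and TUNEL.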

[11] = Toxicity in BALB/c mouse xenografted with mouse 4T1 cells assessed as induction of morphological lesions in kidney at 10 mg/kg administered intratumorally and measured after 24 days by H and E staining based inverted optical microscopic method; type: organism-based; settings: in vivo, other, 576 h
4T1 [12] = assay: Induction of apoptosis in mouse 4T1 cells at 0.8 mM incubated for 24 hrs by PI staining based inverted microscopic method; type: functional, cell-based
Method in brief: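 Live–dead staining of 4T1 cells after 24 h exposure, with PI uptake imaged microscopically. A higher 0.8 mM dose was also tested.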

4T1 [13] = assay: Induction of apoptosis in mouse 4T1 cells assessed as early apoptotic cells at 0.4 mM incubated for 24 hrs by Annexin V-FITC/PI based FACS analysis (reference value: 0.76%); type: functional
4T1 [14] = assay: Induction of cell cycle arrest in mouse 4T1 cells assessed as accumulation at G2/M phase at 0.4 mM incubated for 24 hrs by PI staining based flow cytometric analysis (reference value: 19.82%); type: functional
[15] = Toxicity in BALB/c mouse xenografted with mouse 4T1 cells assessed as induction of morphological lesions in liver at 10 mg/kg administered intratumorally and measured after 24 days by H and E staining based inverted optical microscopic method; type: organism-based; settings: in vivo, other, 576 h
4T1 [16] = assay: Antiproliferative activity against mouse 4T1 cells assessed as cell death at 0.2 mM incubated for 24 hrs by MTT assay relative to control; type: functional
Method in brief: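 Mouse 4T1 breast cancer cells exposed for 24 h (doses include 0.1 and 0.2 mM), then read by MTT for viability or cell death. Mean ± SD, n = 6.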

4T1 [17] = assay: Induction of apoptosis in mouse 4T1 cells assessed as late apoptotic cells at 0.4 mM incubated for 24 hrs by Annexin V-FITC/PI based FACS analysis (reference value: 6.62%); type: functional
[18] = Stability in fetal bovine serum assessed as drug degradation measured for 4 hrs by RP-HPLC analysis; type: ADME, cell-free, Bos taurus; settings: cattle, read-out: Drug degradation; method in brief: as §3
[19] = Toxicity in BALB/c mouse xenografted with mouse 4T1 cells assessed as change in blood urea nitrogen level at 10 mg/kg administered intratumorally and measured after 24 days; type: organism-based; settings: in vivo, other, 576 h
[20] = Toxicity in BALB/c mouse xenografted with mouse 4T1 cells assessed as change in serum creatinine level at 10 mg/kg administered intratumorally and measured after 24 days; type: organism-based; settings: in vivo, other, 576 h
4T1 [21] = assay: Induction of cell cycle arrest in mouse 4T1 cells assessed as accumulation at S phase at 0.4 mM incubated for 24 hrs by PI staining based flow cytometric analysis (Rvb =42.35%); type: functional
4T1 [22] = assay: Antitumour activity against mouse 4T1 cells xenografted in BALB/c mouse assessed as inhibition in tumor growth at 10 mg/kg administered intratumorally and measured every 3 days for 24 days; type: functional, organism-based; method in brief: as §2
[23] = Toxicity in BALB/c mouse xenografted with mouse 4T1 cells assessed as induction of morphological lesions in heart at 10 mg/kg administered intratumorally and measured after 24 days by H and E staining based inverted optical microscopic method; type: organism-based; settings: in vivo, other, 576 h
4T1 [24] = assay: Induction of cell cycle arrest in mouse 4T1 cells assessed as accumulation at G0/G1 phase at 0.4 mM incubated for 24 hrs by PI staining based flow cytometric analysis (reference value: 37.78%); type: functional
4T1 [25] = assay: Antiproliferative activity against mouse 4T1 cells at 0.1 mM incubated for 24 hrs by MTT assay; type: functional, cell-based
4T1 [26] = assay: Antitumour activity against mouse 4T1 cells xenografted in BALB/c mouse assessed as reduction in size of lung tumor metastatic nodules at 10 mg/kg administered intratumorally and measured after 24 days by H and E staining based inverted optical microscopic method; type: functional, organism-based; method in brief: as §1
[27] = Toxicity in BALB/c mouse xenografted with mouse 4T1 cells assessed as induction of morphological lesions in spleen at 10 mg/kg administered intratumorally and measured after 24 days by H and E staining based inverted optical microscopic method; type: organism-based; settings: in vivo, other, 576 h

COC(=O)[C@H](CC(C)C)NC(=O)[C@H](CO)NC(=O)[C@@H](N)Cc1ccc(O)cc1 (H-Tyr-Ser-Leu-OMe)
Activity (4T1 [1]): 82%
Activity (4T1 [2]): Active
Activity (4T1 [3]): 80%
Activity (4T1 [4]): 1.23%
Activity [5]: Non-Toxic
F-actin disruption (qualitative) (4T1 [6]): Active
viability at 400 µM (4T1 [7]): 87.6%
inhibition at 200 µM (4T1 [8]): 92%
Activity (Erythrocyte): Non-Toxic
metabolised at 12 h [9]: 100%
Activity (4T1 [10]): Active
Activity [11]: Non-Toxic
Activity (4T1 [12]): Active
Activity (4T1 [13]): 0.88%
Activity (4T1 [14]): 48.48%
Activity [15]: Non-Toxic
Activity (4T1 [16]): 2%
Activity (4T1 [17]): 10.3%
metabolised at 4 h [18]: 60%
Activity [19]: Non-Toxic
Activity [20]: Non-Toxic
Activity (4T1 [21]): 42.35%
Activity (4T1 [22]): Active
Activity [23]: Non-Toxic
Activity (4T1 [24]): 37.41%
Activity (4T1 [25]): inactive
Activity (4T1 [26]): Active
Activity [27]: Non-Toxic
